Data set [1] concerns Trypanosoma brucei brucei. Description: Antitrypanosomal activity against Trypanosoma brucei brucei BS427 after 48 hrs by resazurin dye based fluorescence assay. In kind it is functional, organism-based. The conditions noted are these: Trypanosoma brucei, BS427, 48 h; read-out: IC50. In outline: (§1)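 IC50 values are the mean of two independent experiments. The T. b. brucei assay uses free parasites. The T. cruzi assay uses intracellular parasites in H9c2 host cells.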

A short description of data set [2]: Selectivity index, ratio of IC50 for human HEK293 cells incubated for 69 hrs by resazurin dye based fluorescence analysis to IC50 for antitrypanosomal activity against Trypanosoma brucei brucei BS427. The conditions noted are these: read-out: Ratio IC50. The data set is classed as toxicity. A general note: Resazurin is reduced to fluorescent resorufin, in cell work by metabolically active cells.

Data set [3] concerns Trypanosoma cruzi. Kind of data set: Antitrypanosomal activity against Trypanosoma cruzi infected in rat H9C2 cells by DRAQ5 DNA dye based imaging analysis. In kind it is functional, organism-based. In outline: as §1
Data set [4] can be described thus: Selectivity index, ratio of cytotoxicity against rat H9C2 cells to IC50 for antitrypanosomal activity against Trypanosoma cruzi infected in rat H9C2 cells. The data set is classed as toxicity, cell-based. The conditions noted are these: read-out: Selectivity Index.
The subject of data set [5] is Trypanosoma cruzi. Description: Trypanosomacidal activity against Trypanosoma cruzi strain Y trypomastigotes assessed as reduction in number of infected cells at 0.078 uM measured within first 24 hrs by Hoechst 33342 staining based fluorescence imaging assay. In kind it is functional, organism-based. In outline: (§2)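 Time-to-kill assay against intracellular T. cruzi, with test article at 0.312 or 0.078 μM. Controls were benznidazole 20 μM, posaconazole 0.04 μM and DMSO. The number of infected host cells was tracked over time after drug addition.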

A short description of data set [6]: Kinetic solubility of compound at pH 2 to 6.5 by nephelometry. The conditions noted are these: buffer, read-out: Kinetic_solubility. The data set is classed as physicochemical.
The nature of data set [7]: Metabolic stability in human liver microsomes. The data set is classed as ADME, Microsome. In general terms: Liver microsomes are a subcellular fraction often used to study metabolism.
The nature of data set [8]: Half life in human liver microsomes. In kind it is ADME, Microsome.
The subject of data set [9] is Trypanosoma cruzi. Description: Antitrypanosomal activity against Trypanosoma cruzi Brazil trypomastigotes expressing firefly luciferase infected in BALB/c mouse assessed as reduction in parasitemia at 50 mg/kg, po via gavage twice daily at 30 mins after administration with 50 mg/kg, ip CYP inhibitor, 1-aminobenzotriazole twice daily and measured after 6 days by bioluminescence assay. In kind it is functional, organism-based. In outline:
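BALB/c mice were infected with trypomastigotes of a transgenic T. cruzi Brazil strain expressing firefly luciferase. Treatment was by oral gavage twice daily: vehicle (PBS with 2% methylcellulose and 0.5% Tween 80), or 50 mg/kg test article given 30 min after ip 1-aminobenzotriazole 50 mg/kg. Benznidazole 30 mg/kg was given by oral gavage once daily. Parasite load was measured by bioluminescence imaging at treatment day 0 (3 days post infection) and day 6.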

Data set [10] can be described thus: Toxicity in BALB/c mouse infected with Trypanosoma cruzi Brazil trypomastigotes expressing firefly luciferase assessed as body weight loss at 50 mg/kg, po via gavage twice daily at 30 mins after administration with 50 mg/kg, ip CYP inhibitor, 1-aminobenzotriazole twice daily. In kind it is organism-based. The conditions noted are these: in vivo, 0.5 h. An outline of the steps: (§3)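 Acutely infected BALB/c mice carried luciferase-expressing T. cruzi Brazil strain. Mice received oral gavage twice daily of 50 mg/kg test article in PBS with 2% methylcellulose and 0.5% Tween 80. Each dose followed ip 1-aminobenzotriazole 50 mg/kg by 30 min.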

A short description of data set [11]: Toxicity in BALB/c mouse infected with Trypanosoma cruzi Brazil trypomastigotes expressing firefly luciferase assessed as lethargy at 50 mg/kg, po via gavage twice daily at 30 mins after administration with 50 mg/kg, ip CYP inhibitor, 1-aminobenzotriazole twice daily. In kind it is organism-based. The following applies: in vivo, 0.5 h. An outline of the steps: as §3

In data set [12] the test system is Trypanosoma brucei rhodesiense. Description: Antitrypanosomal activity against blood stream form of Trypanosoma brucei rhodesiense STIB900 after 72 hrs by Alamar blue based fluorometric assay. In kind it is functional, organism-based.
Data set [13] deals with Trypanosoma cruzi. Description: Antitrypanosomal activity against Trypanosoma cruzi Tulahuen C2C4 trypomastigotes infected in rat L6 cells after 96 hrs by photometric analysis. The data set is classed as functional, organism-based.
In a further data set the test system is Leishmania donovani. Description: AntiLeishmanial activity against amastigote form of Leishmania donovani MHOM/ET/67/L82 after 72 hrs by Alamar blue dye based fluorometric analysis. In kind it is functional, organism-based.
In another data set the test system is Plasmodium falciparum. Kind of data set: Antiplasmodial activity against erythrocytic stage of Plasmodium falciparum after 48 hrs by [3H]-hypoxanthine incorporation assay. In kind it is functional, organism-based.
Data set [14] in a line: Metabolic stability in mouse liver microsomes. In kind it is ADME, Microsome.
For data set [15], the system named is Trypanosoma cruzi. Description: Trypanosomacidal activity against Trypanosoma cruzi strain Y trypomastigotes assessed as reduction in number of infected cells at 0.078 uM measured for 24 to 96 hrs by Hoechst 33342 staining based fluorescence imaging assay relative to benznidazole. The data set is classed as functional. An outline of the steps: as §2
For data set [16], the system named is Trypanosoma cruzi. Description: Trypanosomacidal activity against Trypanosoma cruzi strain Y trypomastigotes assessed as reduction in number of infected cells at 0.312 uM measured within first 24 hrs by Hoechst 33342 staining based fluorescence imaging assay. The data set is classed as functional, organism-based. An outline of the steps:
as §2

Data set [17] has as its system Trypanosoma cruzi. Description: Trypanosomacidal activity against Trypanosoma cruzi strain Y trypomastigotes assessed as reduction in number of infected cells at 0.312 uM measured for 24 to 96 hrs by Hoechst 33342 staining based fluorescence imaging assay relative to benznidazole. The data set is classed as functional. In outline: as §2

The record followed here is ChEMBL document CHEMBL4342478, “Discovery of Potent N-Ethylurea Pyrazole Derivatives as Dual Inhibitors of Trypanosoma brucei and Trypanosoma cruzi” (ACS Med Chem Lett, 2020).

Activity calls are given as the source filed them. The calls are words filed in the database; no cut-off is given here.

For orientation: IC50 means the concentration that gives 50% inhibition. As usually defined, the half-life is the time in which the quantity being followed falls by half. With `O=C(NCCn1ccc(-c2ccc(F)c(F)c2)n1)N1CC[C@H](F)C1`, the IC50 in data set [1] is 9 nM; with Trypanosoma cruzi [3] it was 16 nM. Further, the selectivity ratio at 69 h in data set [2] was found to be 8650. Also, in [4], the selectivity ratio lay in the range of 588 to 3160. The outcome (with Trypanosoma cruzi [5]; in the data set on Trypanosoma cruzi [9]; in data set [12]; with Trypanosoma cruzi [13]; in the data set with Leishmania donovani; in the data set on Plasmodium falciparum) was Active. In [6], the solubility kinetic is more than 20 µg/mL. Also, the Stability result in data set [7] and in data set [14] was “Stable” each time. In addition, in data set [8], the half-life is 23 min. Further, the Activity entry in [10] and in data set [11] was “Toxic” in each case. In the data set with Trypanosoma cruzi [15], the “fold change (FC)” value amounted to 36.

`O=C(NCCn1ccc(-c2ccccc2)n1)N1CCCCC1`: the values for the IC50 (in data set [1]; in the data set with Trypanosoma cruzi [3]) were 60 nM and 250 nM, respectively. Moreover, in data set [2], the selectivity ratio at 69 h stood at 1350. Besides, the selectivity ratio in data set [4] is 32. The outcome (in the data set with Trypanosoma cruzi [16]; in [12]; with Trypanosoma cruzi [13]; in the data set with Leishmania donovani; with Plasmodium falciparum) was Active. In data set [6], the solubility kinetic was more than 20 µg/mL. Moreover, the “fold change (FC)” value with Trypanosoma cruzi [17] worked out at 36.
